Laboratory results taken from PubChem BioAssay AID652011 (Sanford-Burnham Center for Chemical Genomics, 2013).
Where “and” joins values, the source holds several entries; their conditions need not be identical. Equal values may be shown once. Calls of active or inactive are those of the source.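 Rule for the calls: active = IC50 of 10 µM or lower on HIF-2a in both cell lines, but not on HIF-1a; inactive = the rest, including compounds also potent on HIF-1a.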

What was measured:
Experiment in all cases: HIF reporter inhibition across pancreatic and renal lines – cell-based, luminescence, MIAPaCa-2, 786-0, panel, SAR follow-up (AID 652011)
HIF2a PANC = conditions: MIAPaCa-2/PANC HIF reporter, luciferase luminescence, desferoxamine, overnight
In short: (§1)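 Also added: desferoxamine added before compound. Dosing: compounds from 10 mM and 0.3125 mM stocks, 1% DMSO final. Timing: overnight seeding and compound exposure, 37 °C, 5% CO2, 10-min detection. Detection: luciferase luminescence with One-Glo reagent.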

HIF1a = conditions: MIAPaCa-2/PANC HIF reporter, luciferase luminescence, desferoxamine, overnight
In short: as §1

[1] = target: Endothelial PAS domain-containing protein 1 (Homo sapiens) (UniProt Q99814); conditions: MIAPaCa-2/PANC HIF reporter, luciferase luminescence, desferoxamine, overnight; HIF2a PANC cells; mean of runs
In short: as §1

[2] = run 1, individual run IC50, panel line
[3] = run 2, individual run IC50, panel line

Sequence of Endothelial PAS domain-containing protein 1 (Homo sapiens) (Q99814 whole entry, looked up, the tested form may be a part): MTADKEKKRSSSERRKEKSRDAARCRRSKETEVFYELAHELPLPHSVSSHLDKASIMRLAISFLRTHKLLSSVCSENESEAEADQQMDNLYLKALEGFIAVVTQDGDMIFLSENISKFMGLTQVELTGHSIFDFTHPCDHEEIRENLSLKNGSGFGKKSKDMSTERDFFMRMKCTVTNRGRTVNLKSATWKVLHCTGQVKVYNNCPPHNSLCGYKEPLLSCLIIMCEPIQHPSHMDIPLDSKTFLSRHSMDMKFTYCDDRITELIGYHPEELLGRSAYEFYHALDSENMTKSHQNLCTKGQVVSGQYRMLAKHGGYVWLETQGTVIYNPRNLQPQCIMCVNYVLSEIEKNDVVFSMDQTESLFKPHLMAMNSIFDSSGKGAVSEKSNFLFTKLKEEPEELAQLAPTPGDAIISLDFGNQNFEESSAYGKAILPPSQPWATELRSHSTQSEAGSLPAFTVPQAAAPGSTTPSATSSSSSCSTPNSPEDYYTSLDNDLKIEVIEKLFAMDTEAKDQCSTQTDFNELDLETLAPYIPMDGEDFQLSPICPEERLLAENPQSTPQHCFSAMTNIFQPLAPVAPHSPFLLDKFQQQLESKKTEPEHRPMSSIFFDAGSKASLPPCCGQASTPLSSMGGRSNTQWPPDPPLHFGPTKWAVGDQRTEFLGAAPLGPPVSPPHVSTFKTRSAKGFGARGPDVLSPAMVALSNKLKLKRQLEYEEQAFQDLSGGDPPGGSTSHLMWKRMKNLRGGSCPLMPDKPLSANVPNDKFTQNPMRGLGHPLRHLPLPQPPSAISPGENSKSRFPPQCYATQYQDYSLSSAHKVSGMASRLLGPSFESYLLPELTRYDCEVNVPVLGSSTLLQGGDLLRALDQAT

| SMILES | IC50 (HIF2a PANC; [2]) | IC50 (HIF2a PANC; [3]) [µM] | IC50 (HIF1a; [2]) [µM] | IC50 (HIF1a; [3]) [µM] | IC50 [1] |
| --- | --- | --- | --- | --- | --- |
| CCCCc1ccc(-c2noc(CCC(=O)NC3CC3)n2)cc1 | > 99 µM | < 0.19 | > 99 | > 99 | inactive |
| CC(C)NC(=O)CCc1nc(-c2ccc(C(C)(C)C)cc2)no1 | < 10 µM | < 0.19 | > 99 | > 99 | < 0.19 µM |
| CC(C)CNC(=O)CCc1nc(-c2ccc(C(C)(C)C)cc2)no1 | < 0.19 µM | < 0.19 | > 99 | > 99 | < 0.19 µM |
| CC(C)(C)c1ccc(-c2noc(CCC(=O)NC3CC3)n2)cc1 | < 10 µM | < 0.19 | > 99 | > 99 | < 0.19 µM |
| CC(C)(C)c1ccc(-c2noc(CCC(=O)NC3CCC3)n2)cc1 | < 10 µM | < 0.19 | > 99 | > 99 | < 0.19 µM |
| CCc1ccc(-c2noc(CCC(=O)NC(C)CC)n2)cc1 (configuration not stated) | > 99 µM | > 99 | > 99 | > 99 | > 99 µM (inactive) |
| CCNC(=O)CCc1nc(-c2cccc(OC)c2)no1 | > 99 µM | > 99 | > 99 | > 99 | > 99 µM (inactive) |
| CC(C)(C)c1ccc(-c2noc(CCC(N)=O)n2)cc1 | < 0.19 µM | < 0.19 | > 99 | > 99 | < 0.19 µM |
| CNC(=O)CCc1nc(-c2ccc(C(C)C)cc2)no1 | < 0.19 µM | < 0.19 | > 99 | > 99 | < 0.19 µM |
| CNC(=O)CCc1nc(-c2ccccc2)no1 | > 99 µM | > 99 | > 99 | > 99 | > 99 µM (inactive) |
| CCCCc1ccc(-c2noc(CCC(=O)NC)n2)cc1 | > 99 µM | > 99 | > 99 | > 99 | > 99 µM (inactive) |
| CCNC(=O)CCc1nc(-c2ccc(OCC)cc2)no1 | > 99 µM | > 99 | > 99 | > 99 | > 99 µM (inactive) |
| CCC(C)NC(=O)CCc1nc(-c2ccc(C(C)(C)C)cc2)no1 (configuration not stated) | > 99 µM | > 99 | > 99 | > 99 | > 99 µM (inactive) |
| CC(C)(C)c1ccc(-c2noc(CCC(=O)NCc3ccco3)n2)cc1 | < 0.19 µM | – | > 99 | > 99 | – |
| CCNC(=O)CCc1nc(-c2ccccc2)no1 | > 99 µM | > 99 | > 99 | > 99 | > 99 µM (inactive) |
| CCNC(=O)CCc1nc(-c2cccc(C)c2)no1 | > 99 µM | > 99 | > 99 | > 99 | > 99 µM (inactive) |
| CN(C)C(=O)CCc1nc(-c2ccc(C(C)(C)C)cc2)no1 | > 99 µM | > 99 | > 99 | > 99 | > 99 µM (inactive) |
| CCC(C)NC(=O)CCc1nc(-c2ccccc2)no1 (configuration not stated) | > 99 µM | > 99 | > 99 | > 99 | > 99 µM (inactive) |
| CNC(=O)CCc1nc(-c2ccc(C(C)(C)C)cc2)no1 | < 0.19 µM | > 99 | > 99 | > 99 | inactive |
| CC(C)c1ccc(-c2noc(CCC(=O)NC3CC3)n2)cc1 | > 99 µM | > 99 | > 99 | > 99 | > 99 µM (inactive) |
| CCc1ccc(-c2noc(CCC(=O)NC(C)(C)C)n2)cc1 | > 99 µM | > 99 | > 99 | > 99 | > 99 µM (inactive) |
| CCNC(=O)CCc1nc(-c2c(Cl)cccc2Cl)no1 | > 99 µM | > 99 | > 99 | > 99 | > 99 µM (inactive) |
| C=CCNC(=O)CCc1nc(-c2ccc(C(C)(C)C)cc2)no1 | < 10 µM | < 0.19 | > 99 | > 99 | < 0.19 µM |
| CCC(C)NC(=O)CCc1nc(-c2ccc(C(C)C)cc2)no1 (configuration not stated) | > 99 µM | > 99 | > 99 | > 99 | > 99 µM (inactive) |
| O=C(O)CCc1nc(-c2ccccc2)no1 | > 99 µM | > 99 | > 99 | > 99 | > 99 µM (inactive) |
| CNC(=O)CCc1nc(-c2ccc(OC)cc2)no1 | > 99 µM | > 99 | > 99 | > 99 | > 99 µM (inactive) |

| SMILES | IC50 (HIF2a PANC; [2]) | IC50 (HIF2a PANC; [3]) [µM] | IC50 (HIF1a; [2]) [µM] | IC50 (HIF1a; [3]) [µM] | IC50 [1] |
| --- | --- | --- | --- | --- | --- |
| CCCCc1ccc(-c2noc(CCC(=O)NCC)n2)cc1 | < 0.19 µM | < 0.19 | > 99 | > 99 | < 0.19 µM |
| CCCCc1ccc(-c2noc(CCC(=O)NC(C)(C)C)n2)cc1 | < 0.19 µM | < 0.19 | > 99 | > 99 | < 0.19 µM |
| CCNC(=O)CCc1nc(-c2ccccc2Cl)no1 | > 99 µM | > 99 | > 99 | > 99 | > 99 µM (inactive) |
| CCOc1ccc(-c2noc(CCC(=O)NC)n2)cc1 | 1.72 µM | 0.673 | > 99 | > 99 | 1.2 µM |
| CC(C)(C)c1ccc(-c2noc(CCC(=O)Nc3ccccc3)n2)cc1 | < 0.19 µM | < 0.19 | > 99 | > 99 | < 0.19 µM |
| CNC(=O)CCc1nc(-c2ccc(C)cc2)no1 | 48 µM | > 99 | > 99 | > 99 | inactive |
| CC(C)(C)c1ccc(-c2noc(CCC(=O)N3CCCCC3)n2)cc1 | > 99 µM | 38.2 | > 99 | > 99 | inactive |
| CCc1ccc(-c2noc(CCC(=O)NC3CC3)n2)cc1 | > 99 µM | > 99 | > 99 | > 99 | > 99 µM (inactive) |
| CC(C)(C)NC(=O)CCc1nc(-c2ccc(C(C)(C)C)cc2)no1 | < 0.19 µM | 0.573 | > 99 | > 99 | 0.573 µM |
| CCc1ccc(-c2noc(CCC(=O)NC)n2)cc1 | > 99 µM | > 99 | > 99 | > 99 | > 99 µM (inactive) |
| CCNC(=O)CCc1nc(-c2ccc(C(C)(C)C)cc2)no1 | > 99 µM and < 10 µM | < 0.19 | > 99 | > 99 | – |
| CCCCc1ccc(-c2noc(CCC(=O)NC(C)CC)n2)cc1 (configuration not stated) | < 0.19 µM | < 0.19 | > 99 | > 99 | < 0.19 µM |
| CC(C)(C)c1ccc(-c2noc(CCC(=O)N3CCOCC3)n2)cc1 | > 99 µM | > 99 | > 99 | > 99 | > 99 µM (inactive) |
| CNC(=O)CCc1nc(-c2ccc(Cl)cc2)no1 | > 99 µM | > 99 | > 99 | > 99 | > 99 µM (inactive) |
| CCNC(=O)CCc1nc(-c2ccc(CC)cc2)no1 | > 99 µM | > 99 | > 99 | > 99 | > 99 µM (inactive) |
| CC(C)(C)NC(=O)CCc1nc(-c2ccccc2)no1 | > 99 µM | > 99 | > 99 | > 99 | > 99 µM (inactive) |
| CNC(=O)CCc1nc(-c2ccc(F)cc2)no1 | > 99 µM | > 99 | > 99 | > 99 | > 99 µM (inactive) |
| O=C(CCc1nc(-c2ccccc2)no1)NC1CC1 | > 99 µM | > 99 | > 99 | > 99 | > 99 µM (inactive) |
| CC(C)(C)c1ccc(-c2noc(CCC(=O)NCC3CCCO3)n2)cc1 (configuration not stated) | < 0.19 µM | < 0.19 | > 99 | > 99 | < 0.19 µM |
| CCNC(=O)CCc1nc(-c2ccccc2C)no1 | > 99 µM | > 99 | > 99 | > 99 | > 99 µM (inactive) |
| CC(C)c1ccc(-c2noc(CCC(=O)NC(C)(C)C)n2)cc1 | > 99 µM | > 99 | > 99 | > 99 | > 99 µM (inactive) |
| CCN(CC)C(=O)CCc1nc(-c2ccc(C(C)(C)C)cc2)no1 | > 99 µM | > 99 | > 99 | > 99 | > 99 µM (inactive) |
| CCCNC(=O)CCc1nc(-c2ccc(C(C)(C)C)cc2)no1 | > 99 µM | < 0.19 | > 99 | > 99 | inactive |
| CCNC(=O)CCc1nc(-c2ccc(C(C)C)cc2)no1 | > 99 µM | > 99 | > 99 | > 99 | > 99 µM (inactive) |
| CCNC(=O)CCc1nc(-c2cccc(F)c2)no1 | > 99 µM | > 99 | > 99 | > 99 | > 99 µM (inactive) |
